According to PMC8427777 (ACS Omega, 2021):
“Also recorded” adds a separate entry of the source. Like-named read-outs stand apart in the source and are kept apart here. acyl = not defined here

Columns and labels:
[1] = up to 100 μM, in solution; ref not given ("has been reported"); cited from earlier work
recombinant human C5a [2] = target: T1, recombinant human C5a (Homo sapiens, UniProt P01031); assay: Two-site fluorescence study: ECL2 peptide; assay type: binding; conditions: 0.5–1 μM SR1
T1 sequence (P01031 678-751 limits assumed): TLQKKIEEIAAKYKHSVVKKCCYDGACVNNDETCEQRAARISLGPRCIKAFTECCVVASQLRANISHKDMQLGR
How it was run: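 Two-site fluorescence: 0.1 μM C5a was preincubated with 0.5 μM NT-peptide and titrated with 0–1 μM ECL2 peptide. Readings were taken in 1× PBS (pH ∼ 7.4) at 25°C, with excitation at 278–280 nm, emission at 290–450 nm and 5 nm slits. Three scans were averaged and the free-peptide signal was subtracted.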

recombinant human C5a [3] = target: T1, recombinant human C5a; assay: Two-site CD study: ECL2 peptide; assay type: binding
How it was run: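 Two-site CD: 0.1 μM recombinant human C5a was preincubated with 0.5 μM NT-peptide, then titrated with 0–1 μM ECL2 peptide. Far-UV CD was run at 25°C in 1× PBS (pH ∼ 7.4), with at least three scans (1 s time constant, 1 nm step). Each sample was prepared and read separately, and the signal of the corresponding free peptides was subtracted.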

[4] = Conformational analysis of free peptides by CD; assay type: physicochemical; conditions: 1 μM, PBS pH ∼7.4, 25 °C; compared with SR3
recombinant human C5a [5] = target: T1, recombinant human C5a; assay: CD titration of NT-peptides against recombinant human C5a; assay type: binding
How it was run: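 Far-UV CD at 25°C in filtered, degassed 1× PBS (pH ∼ 7.4). Recombinant human C5a was held at 0.1 μM and NT-peptides (native Met1-Lys28 sequence or mutants) at 0–1 μM. Samples were incubated ≥1 h at 4°C, each prepared and read separately, with at least three scans (1 s time constant, 1 nm step). Free-peptide signal was subtracted, and data were converted to mean residue ellipticity, normalized and fitted by nonlinear regression for affinity.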

[6] = Intrinsic tyrosine fluorescence of free peptides; assay type: physicochemical; conditions: at the working concentrations, 1× PBS pH ∼ 7.4, 25 °C
C5a = assay: Effect of prednisone on SR3–C5a interaction by CD; assay type: binding, human; conditions: 0.5 μM PDN, 0.35 μM SR3, 0.1 μM C5a, PBS, 25 °C; preliminary
recombinant human C5a [7] = target: T2, recombinant human C5a (human, UniProt P01031 678-751); assay: circular dichroism titration + other fluorescence titration
T2 sequence (looked up): T1 sequence (P01031 678-751 limits assumed)

recombinant human C5a [8] = target: T2, recombinant human C5a; assay: as above; remark: listed apart in the source
C5aR1 = conditions: cited from earlier work
COVID-19 = conditions: anti-C5a antibody; cited from earlier work

For “SR1: native ECL2 sequence of C5aR1 (Tyr174-Arg198), acylated and amidated, carrying Cys188/Ser mutation (acyl-YRVVREEYFPPKVLSGVDYSHDKRR-NH2; reading uncertain)”, the “CD signature of free ECL2 peptide” value [1] is given as “twisted short-stranded β-hairpin-like conformation”, the “fluorescence response, C5a preincubated with SR3 or SR5” value (recombinant human C5a [2]; 0.1 μM C5a + 0.5 μM SR3 or SR5) is given as “consistent with the observation made in the CD; also recorded: modest change in fluorescence intensity” and the “fluorescence response, C5a preincubated with SR4” value (recombinant human C5a [2]; 0.1 μM C5a + 0.5 μM SR4) is given as “quenched appreciably”. For the same molecule, the “CD response, C5a preincubated with SR3, 0.5 μM SR1” value (recombinant human C5a [3]; 0.1 μM C5a + 0.5 μM SR3, PBS, 25 °C, 0.5 μM SR1) was “substantially enhanced the CD signal”, the “CD response, C5a preincubated with SR3, 1 μM SR1 (vs 0.5 μM)” value (recombinant human C5a [3]; 0.1 μM C5a + 0.5 μM SR3, PBS, 25 °C, 1 μM SR1) was “did not change further” and the “CD response, C5a preincubated with SR4” value (recombinant human C5a [3]; 0.1 μM C5a + 0.5 μM SR4, compared to the C5a–SR3/C5a–SR5 system) was “relatively strong conformational response”.

In the case of SR4 (MASFNYTTPAYGHYAAKATLDLNTPVAK), the “effect of alanine mutations on conformational ordering” value [4] is reported as “can potentially affect the overall conformational ordering”, the “change of CD signal / conformation of C5a” value (recombinant human C5a [5]; 0.1 μM C5a, 0-1 μM peptide, PBS pH ∼ 7.4, 25 °C) is reported as “robust conformational alteration” and the “binding affinity toward C5a in words” value (recombinant human C5a [5]; CD and fluorescence titration studies taken together (A1 and A2)) is reported as “could not be obtained reliably; also recorded: did not demonstrate a quantifiable binding affinity”. For the same molecule, the intrinsic fluorescence [6] was “very negligible”.

In the case of `C[C@]12C=CC(=O)C=C1CC[C@@H]1[C@@H]2C(=O)C[C@@]2(C)[C@H]1CC[C@]2(O)C(=O)CO` [PDN, prednisone], the “response of PDN-preincubated C5a to SR3 compared to free C5a” value (C5a) is reported as “comparatively weaker response”.

Work on MDSFNYTTPDYGHYDDKDTLDLNTPVDK (peptide, UniProt P21730 1-28, looked up) [SR3, native NT-peptide of C5aR1 (Met1-Lys28)] yielded a Kd (recombinant human C5a [7]) of 0.126 to 0.193 µM.

Work on MDSFNATTPDAGHADDKDTLDLNTPVDK (peptide, UniProt P21730 1-28, looked up) [SR5, Tyr/Ala mutant NT-peptide of C5aR1 (Met1-Lys28)] yielded a Kd (recombinant human C5a [7]) of 0.105 to 0.123 µM.

acyl-YRVVREEYFPPKVLSGVDYSHDKRR-NH2 (peptide, UniProt P21730 174-198, looked up, reading uncertain) [SR1, ECL2 peptide of C5aR1 (Tyr174-Arg198)]: binds (recombinant human C5a [8]).

B1: C5a: cationic proinflammatory glycoprotein, complement anaphylatoxin; ligand of C5aR1 (protein)
chain: T1 sequence (P01031 678-751 limits assumed)
In the case of B1, the “potency toward C5aR1” value (C5aR1) is listed as “nanomolar to picomolar potency” and the “potency toward C5aR1” value (C5aR1; native-like conditions) is listed as “picomolar–nanomolar potency”.

B2: Vilobelimab: anti-C5a antibody (antibody, chains of the INN, looked up, V domains shown)
VH: QVQLQQSGPQLVRPGTSVKISCKASGYSFTTFWMDWVKQRPGQGLEWIGRIDPSDSESRLDQRFKDRATLTVDKSSSTVYMQLSSPTSEDSAVYYCARGNDGYYGFAYWGQGTLVTVSS
VL: DIVLTQSPASLAVSLGQRATISCKASQSVDYDGDSYMKWYQQKPGQPPKLLIYAASNLQSGIPARFSGSGSGTDFTLNIHPVEEEDAATYYCQQSNEDPYTFGGGTKLEIK
In the case of B2, the “outcome in COVID-19 treatment” value (COVID-19) is given as “favorable outcome”.
